This note sets out measurements from ChEMBL document CHEMBL3576785, “Differential Targeting of Human Topoisomerase II Isoforms with Small Molecules” (J Med Chem, 2015).

Active and inactive are the calls of the source. The calls are words filed in the database; no cut-off is given here.

The subject of one assay is K562. The assay can be described thus: Activity of TOP2 in human K562 cells assessed as poisoning activity by measuring phosphorylation of gamma-H2AX at Ser139 at 100 uM after 1 hr by DAPI staining-based epifluorescence microscopic analysis. Format: cell-based. A digest of the protocol: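 K562 cells (human leukaemia, similar expression of both TOP2 isoforms) exposed to 100 µM analogue, DMSO as vehicle control. γ-H2AX (phospho-Ser139 H2AX) detected by immunofluorescence microscopy with nuclear counterstain. Signal quantified in γ-H2AX-positive cells and normalised to VP-16-treated cells.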

The nature of assay [1]: Cytotoxicity against wild type human NALM6 cells assessed as growth inhibition after 5 days by XTT assay. In kind it is functional, cell-based. The following applies: NALM-6, 120 h. A digest of the protocol: (§1)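 Growth inhibition in Nalm-6 wild-type, TOP2A+/- and TOP2B-/- lines. IC50 values are means ±SD of 3 replicate experiments.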
Assay [2] concerns the target DNA topoisomerase 2-alpha (Homo sapiens) (UniProt P11388). Briefly: Activity of TOP2A in human K562 cells assessed as poisoning activity at 100 uM after 1 hr by TARDIS assay. In kind it is cell-based. Put shortly: (§2)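 TARDIS (trapped in agarose DNA immunostaining) in K562 cells, which express both isoforms at similar levels. Cells given 100 µM analogue, DMSO as vehicle control. Drug-stabilised TOP2–DNA complexes detected with isoform-specific immunofluorescence, TOP2A or TOP2B. Fluorescence quantified and normalised to VP-16-treated cells. Single-dose screen, followed by dose–response.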

Assay [3] addresses DNA topoisomerase 2-beta (Homo sapiens) (UniProt Q02880). Briefly: Activity of TOP2B in human K562 cells assessed as poisoning activity at 100 uM after 1 hr by TARDIS assay. Format: cell-based. Put shortly:
as §2

Assay [4] can be described thus: Cytotoxicity against human NALM6 cells expressing 50% TOP2A assessed as growth inhibition after 5 days by XTT assay. In kind it is functional, cell-based. The following applies: NALM-6, 120 h. Put shortly: as §1
In assay [5] the test system is NALM-6. The assay can be described thus: Selectivity ratio of IC50 for human NALM6 cells expressing 50% TOP2A to IC50 for wild type human NALM6 cells. Format: functional.
A short description of assay [6]: Cytotoxicity against TOP2B double knockout human NALM6 cells assessed as growth inhibition after 5 days by XTT assay. In kind it is functional, cell-based. The conditions noted are these: NALM-6, 120 h. A digest of the protocol:
as §1

In assay [7] the test system is NALM-6. The assay can be described thus: Selectivity ratio of IC50 for TOP2B double knockout human NALM6 cells to IC50 for wild type human NALM6 cells. Format: functional.

Sequence of DNA topoisomerase 2-beta (Homo sapiens) (Q02880 whole entry): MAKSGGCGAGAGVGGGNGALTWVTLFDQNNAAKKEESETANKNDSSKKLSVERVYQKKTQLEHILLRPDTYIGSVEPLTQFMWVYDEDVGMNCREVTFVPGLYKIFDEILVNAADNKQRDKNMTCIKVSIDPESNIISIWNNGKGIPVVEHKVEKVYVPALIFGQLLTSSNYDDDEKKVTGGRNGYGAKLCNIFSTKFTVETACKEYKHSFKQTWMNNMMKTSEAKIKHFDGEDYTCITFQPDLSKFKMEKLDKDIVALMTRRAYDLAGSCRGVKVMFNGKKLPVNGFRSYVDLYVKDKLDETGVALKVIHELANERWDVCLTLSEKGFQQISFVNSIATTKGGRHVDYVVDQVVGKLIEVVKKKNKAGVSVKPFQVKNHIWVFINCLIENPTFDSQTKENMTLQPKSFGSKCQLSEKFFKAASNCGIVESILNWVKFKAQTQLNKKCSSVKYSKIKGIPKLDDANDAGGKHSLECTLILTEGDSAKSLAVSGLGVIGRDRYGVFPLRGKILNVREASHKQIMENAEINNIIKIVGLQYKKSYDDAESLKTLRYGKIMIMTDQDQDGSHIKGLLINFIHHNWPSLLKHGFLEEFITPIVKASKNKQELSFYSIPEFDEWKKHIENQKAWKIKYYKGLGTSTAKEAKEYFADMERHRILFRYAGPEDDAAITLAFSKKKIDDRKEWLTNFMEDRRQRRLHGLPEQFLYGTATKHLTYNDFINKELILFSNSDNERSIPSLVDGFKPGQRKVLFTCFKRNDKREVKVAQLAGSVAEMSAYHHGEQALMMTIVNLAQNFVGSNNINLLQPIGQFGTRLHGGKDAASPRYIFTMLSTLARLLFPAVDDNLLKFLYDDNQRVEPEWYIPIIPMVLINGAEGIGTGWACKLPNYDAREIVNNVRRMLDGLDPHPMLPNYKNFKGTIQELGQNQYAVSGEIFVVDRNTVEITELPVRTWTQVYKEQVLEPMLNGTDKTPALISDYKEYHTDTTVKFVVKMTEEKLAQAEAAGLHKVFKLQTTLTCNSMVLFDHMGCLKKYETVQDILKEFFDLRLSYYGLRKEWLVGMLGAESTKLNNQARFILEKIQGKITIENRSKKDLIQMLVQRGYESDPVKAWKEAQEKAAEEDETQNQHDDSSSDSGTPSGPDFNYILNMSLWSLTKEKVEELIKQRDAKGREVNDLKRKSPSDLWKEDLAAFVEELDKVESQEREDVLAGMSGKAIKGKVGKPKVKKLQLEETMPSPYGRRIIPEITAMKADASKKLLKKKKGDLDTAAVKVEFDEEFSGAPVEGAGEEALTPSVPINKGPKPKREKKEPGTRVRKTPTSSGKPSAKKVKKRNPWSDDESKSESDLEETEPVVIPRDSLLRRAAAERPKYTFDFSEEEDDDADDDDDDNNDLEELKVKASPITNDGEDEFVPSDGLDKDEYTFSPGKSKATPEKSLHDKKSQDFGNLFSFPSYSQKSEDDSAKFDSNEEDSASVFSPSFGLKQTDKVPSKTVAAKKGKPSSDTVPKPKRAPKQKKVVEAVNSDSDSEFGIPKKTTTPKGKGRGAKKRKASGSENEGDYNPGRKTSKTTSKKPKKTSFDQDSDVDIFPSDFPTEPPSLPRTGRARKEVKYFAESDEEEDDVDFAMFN
Sequence of DNA topoisomerase 2-alpha (Homo sapiens) (P11388 whole entry, canonical isoform): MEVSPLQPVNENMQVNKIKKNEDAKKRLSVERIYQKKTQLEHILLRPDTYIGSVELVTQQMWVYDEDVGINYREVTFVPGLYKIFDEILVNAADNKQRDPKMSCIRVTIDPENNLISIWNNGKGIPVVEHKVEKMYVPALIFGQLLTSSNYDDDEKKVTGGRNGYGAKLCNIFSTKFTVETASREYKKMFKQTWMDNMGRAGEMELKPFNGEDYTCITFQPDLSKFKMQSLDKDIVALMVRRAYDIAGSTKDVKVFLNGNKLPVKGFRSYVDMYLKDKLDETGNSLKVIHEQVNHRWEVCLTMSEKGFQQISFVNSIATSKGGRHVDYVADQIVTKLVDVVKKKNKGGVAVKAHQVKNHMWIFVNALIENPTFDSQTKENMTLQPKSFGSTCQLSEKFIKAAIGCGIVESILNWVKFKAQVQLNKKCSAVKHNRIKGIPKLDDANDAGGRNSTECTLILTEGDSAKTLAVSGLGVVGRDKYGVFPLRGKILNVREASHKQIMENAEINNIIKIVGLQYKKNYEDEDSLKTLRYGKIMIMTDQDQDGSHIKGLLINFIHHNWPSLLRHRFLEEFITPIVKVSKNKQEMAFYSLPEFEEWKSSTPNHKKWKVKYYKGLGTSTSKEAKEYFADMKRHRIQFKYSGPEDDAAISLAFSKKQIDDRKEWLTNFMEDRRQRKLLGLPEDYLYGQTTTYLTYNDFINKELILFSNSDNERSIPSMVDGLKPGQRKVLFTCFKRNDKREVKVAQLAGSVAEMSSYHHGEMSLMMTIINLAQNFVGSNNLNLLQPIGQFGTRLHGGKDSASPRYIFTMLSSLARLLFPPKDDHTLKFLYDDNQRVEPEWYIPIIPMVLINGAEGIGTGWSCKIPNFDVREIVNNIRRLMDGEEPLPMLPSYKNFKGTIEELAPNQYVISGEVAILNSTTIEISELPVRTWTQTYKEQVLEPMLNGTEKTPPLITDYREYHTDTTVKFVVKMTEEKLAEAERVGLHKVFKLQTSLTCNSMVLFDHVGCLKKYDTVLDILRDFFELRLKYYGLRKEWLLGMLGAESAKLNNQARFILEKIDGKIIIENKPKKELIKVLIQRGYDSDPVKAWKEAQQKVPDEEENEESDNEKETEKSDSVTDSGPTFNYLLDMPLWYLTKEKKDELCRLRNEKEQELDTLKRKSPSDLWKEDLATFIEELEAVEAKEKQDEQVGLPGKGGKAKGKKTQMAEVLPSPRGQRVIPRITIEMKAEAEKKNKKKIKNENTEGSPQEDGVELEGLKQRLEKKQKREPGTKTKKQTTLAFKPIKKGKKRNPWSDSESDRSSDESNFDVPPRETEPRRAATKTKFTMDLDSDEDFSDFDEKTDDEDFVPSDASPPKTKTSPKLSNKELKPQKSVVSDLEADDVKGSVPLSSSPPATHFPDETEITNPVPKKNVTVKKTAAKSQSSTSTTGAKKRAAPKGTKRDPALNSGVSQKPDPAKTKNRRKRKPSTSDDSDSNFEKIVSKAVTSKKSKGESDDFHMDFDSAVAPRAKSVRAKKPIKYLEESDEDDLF

For the compound `COC(=O)CCCCCn1cc(CO[C@@H]2c3cc4c(cc3[C@@H](c3cc(OC)c(O)c(OC)c3)[C@H]3C(=O)OC[C@@H]32)OCO4)nn1`, the result (in the assay with K562; in assay [2]; in assay [3]) was Active. Also, in assay [1], the IC50 came to 3900 nM.
Regarding `COc1cc([C@@H]2c3cc4c(cc3[C@@H](O[C@@H]3O[C@@H]5CO[C@@H](C)O[C@H]5[C@H](O)[C@H]3O)[C@H]3COC(=O)[C@H]23)OCO4)cc(OC)c1O` [ETOPOSIDE], the outcome (in the assay with K562; in assay [2]; in assay [3]) was Active. Also, the IC50 turned out to be 134 nM in assay [1], 234 nM in assay [4] and 182 nM in assay [6]. Also, the “Ratio IC50” value is recorded as 1.7 in the assay on NALM-6 [5] and 1.4 in the assay with NALM-6 [7].
With `COc1cc([C@@H]2c3cc4c(cc3[C@@H](OCc3cn(CCCN(C)C)nn3)[C@H]3COC(=O)[C@H]23)OCO4)cc(OC)c1O`, the outcome (with K562; in assay [2]; in assay [3]) was Active. Further, the IC50 in assay [1] turned out to be 1200 nM; in assay [4] it was 1900 nM; in assay [6], 2360 nM. Besides, the “Ratio IC50” value with NALM-6 [5] is 1.6; with NALM-6 [7], 2.
Turning to `COc1cc([C@@H]2c3cc4c(cc3[C@@H](OCc3cn(Cc5ccc(C(=O)O)cc5)nn3)[C@H]3COC(=O)[C@H]23)OCO4)cc(OC)c1OC`, in the assay on K562, the outcome was Active. In addition, the IC50 in assay [1] is more than 10000 nM.
Turning to `COc1cc([C@@H]2c3cc4c(cc3[C@@H](OCc3cn(-c5ccc(O)cc5)nn3)[C@H]3COC(=O)[C@H]23)OCO4)cc(OC)c1O`, the outcome (in the assay on K562; in assay [2]; in assay [3]) was Active. Further, the IC50 was determined as 3400 nM in assay [1], 3500 nM in assay [4] and 1920 nM in assay [6]. Also, the “Ratio IC50” value amounted to 1 in the assay on NALM-6 [5] and 0.6 in the assay on NALM-6 [7].
On to `COc1cc([C@@H]2c3cc4c(cc3[C@@H](n3cc(CN(C)C)nn3)[C@H]3COC(=O)[C@H]23)OCO4)cc(OC)c1O`, for which the result (in the assay with K562; in assay [2]; in assay [3]) was Active. Also, the IC50 amounted to 620 nM in assay [1], 850 nM in assay [4] and 1320 nM in assay [6]. Further, the entries for the “Ratio IC50” value in the assay with NALM-6 [5] and in the assay on NALM-6 [7] were 1.4 and 2.1, respectively.
